How the values were obtained:
Raji [1] = experiment: Inhibition of 12-O-tetradecanoylphorbol-13-acetate-induced EBV-early antigen activation in human Raji cells assessed as EA activation at 10 molar ratio after 48 hrs relative to TPA; format: cell-based; set-up: scale not given: the % may be the effect or the level left; conditions: human gammaherpesvirus 4
Summary of the method: (§1)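 Raji cells at 10⁶ cells/mL were resuspended in RPMI 1640/10% FCS containing 4 mM n-butyric acid inducer, 32 pmol TPA (20 ng/mL) and 32, 16, 3.2 or 0.32 nmol compound (DMSO), then held 48 h at 37 °C. EA-positive cells were scored blind, at least 500 cells per assay. Activation is expressed as % of the TPA-only positive control (100%), mean ± SD. IC50 is given as mol ratio/TPA.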

Raji [2] = experiment: Inhibition of 12-O-tetradecanoylphorbol-13-acetate-induced EBV-early antigen activation in human Raji cells assessed as EA activation at 1000 molar ratio after 48 hrs relative to TPA; format: cell-based; set-up: scale not given: the % may be the effect or the level left; conditions: human gammaherpesvirus 4; summary of the method: as §1
[3] = Inhibition of 12-O-tetradecanoylphorbol-13-acetate-induced EBV-early antigen activation in human Raji cells assessed as EA activation per 32 pmol TPA after 48 hrs; format: cell-based, human gammaherpesvirus 4; summary of the method: as §1
[4] = Cytotoxicity against human Raji cells assessed as cell viability at 100 molar ratio after 48 hrs by trypan blue staining relative to TPA; format: cell-based; conditions: read-out: Activity
Summary of the method: (§2)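 Raji cells grown to 10⁶ cells/mL, pelleted, resuspended in RPMI 1640 with 10% FCS, 4 mM n-butyric acid, 32 pmol TPA (20 ng/mL in DMSO) plus test compound in DMSO (0.32–32 nmol; mole ratio to TPA 10–1000). After 48 h at 37 °C, cell number and viability were counted on a hemocytometer by Trypan Blue exclusion. At least 60% viability was required for valid EA data.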

[5] = Cytotoxicity against human Raji cells assessed as cell viability at 500 molar ratio after 48 hrs by trypan blue staining relative to TPA; format: cell-based; conditions: read-out: Activity; summary of the method: as §2
Raji [6] = experiment: Inhibition of 12-O-tetradecanoylphorbol-13-acetate-induced EBV-early antigen activation in human Raji cells assessed as EA activation at 500 molar ratio after 48 hrs relative to TPA; format: cell-based; set-up: scale not given: the % may be the effect or the level left; conditions: human gammaherpesvirus 4; summary of the method: as §1
Raji [7] = experiment: Inhibition of 12-O-tetradecanoylphorbol-13-acetate-induced EBV-early antigen activation in human Raji cells assessed as EA activation at 100 molar ratio after 48 hrs relative to TPA; format: cell-based; set-up: scale not given: the % may be the effect or the level left; conditions: human gammaherpesvirus 4; summary of the method: as §1
[8] = Cytotoxicity against human Raji cells assessed as cell viability at 10 molar ratio after 48 hrs by trypan blue staining relative to TPA; format: cell-based; conditions: read-out: Activity; summary of the method: as §2
[9] = Cytotoxicity against human Raji cells assessed as cell viability at 1000 molar ratio after 48 hrs by trypan blue staining relative to TPA; format: cell-based; conditions: read-out: Activity; summary of the method: as §2

IC50 [3]	Structure (SMILES)	Activity (Raji [1])	Activity (Raji [2])	viability at 48 h, 100 molar ratio relative to TPA [4]	viability at 48 h, 500 molar ratio relative to TPA [5]	Activity (Raji [6])	Activity (Raji [7])	viability at 48 h, 10 molar ratio relative to TPA [8]	viability at 48 h, 1000 molar ratio relative to TPA [9]
400 molar ratio	CC1=C(/C=C/C(C)=C/C=C/C(C)=C/C=C/C=C(C)/C=C/C=C(C)/C=C/C2=C(C)CCCC2(C)C)C(C)(C)CCC1 [BETA CAROTENE]	100%	9.1%						
410 molar ratio	COc1c(O)cc2c(c1CC=C(C)C)OC(=O)c1c(cc3c(c1O)C=CC(C)(C)O3)O2 [GARCINISIDONE B]	100%	0%	> 80%	> 80%	50.6%	81.7%	> 80%	70%
350 molar ratio	CC(C)=CCc1c(O)c(CC=C(C)C)c2c(c1O)C(=O)Oc1c(cc(O)c3c1C=CC(C)(C)O3)O2 [GARCINISIDONE E]	90.2%	0%	> 80%	> 80%	40%	71.1%	> 80%	70%
365 molar ratio	COc1c(O)cc2c(c1CC=C(C)C)OC(=O)c1c(cc(O)c(CC=C(C)C)c1O)O2 [GARCINISIDONE A]	91.6%	0%	> 80%	> 80%	44.2%	78.3%	> 80%	70%
360 molar ratio	CC(C)=CCc1c(O)c2c(c3c1OC(C)(C)C=C3)Oc1cc(O)c3c(c1OC2=O)C=CC(C)(C)O3 [GARCINISIDONE D]	92.8%	0%	> 80%	> 80%	40.4%	72%	> 80%	60%
370 molar ratio	CC(C)=CCc1c2c(c(O)c3c1Oc1cc(O)c4c(c1OC3=O)C=CC(C)(C)O4)C=CC(C)(C)O2 [GARCINISIDONE C]	93.5%	0%	> 80%	> 80%	41.8%	72.2%	> 80%	70%
